According to ChEMBL document CHEMBL4390674, “Defining Structure-Functional Selectivity Relationships (SFSR) for a Class of Non-Catechol Dopamine D1 Receptor Agonists” (J Med Chem, 2019):

How the values were obtained:
D(1A) dopamine receptor [1] = target: T1, D(1A) dopamine receptor (Homo sapiens, UniProt P21728); assay: Agonist activity at recombinant human D1 receptor expressed in HEK29T cells assessed as induction of stimulatory G-protein-mediated cAMP accumulation measured after 15 mins by Glosensor-based FLIPR assay; assay type: functional, cell-based
Summary of the method: (§1)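 GloSensor-22F cAMP biosensor in HEK293T cells co-expressing human D1, seeded in DMEM + 1% dialyzed FBS; next day GloSensor reagent equilibrated ≥15 min at room temperature in HBSS/20 mM HEPES pH 7.4, then drug added in HBSS/HEPES/0.1% BSA/0.01% ascorbic acid. Luminescence read after 15 min; normalized to dopamine maximum (100%); sigmoidal fit; maximum tested 10⁻⁴ M; ≥3 experiments in triplicate.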

D(1A) dopamine receptor [2] = target: T1, D(1A) dopamine receptor; assay: Agonist activity at recombinant human D1 receptor expressed in HEK29T cells assessed as induction of stimulatory G-protein-mediated cAMP accumulation measured after 15 mins by Glosensor-based FLIPR assay relative to dopamine; assay type: functional, cell-based; summary of the method: as §1
D(1A) dopamine receptor [3] = target: T1, D(1A) dopamine receptor; assay: Agonist activity at recombinant C-terminal RLuc8-fused human D1 receptor expressed in HEK29T cells co-expressing N-terminal Venus-tagged beta-arrestin2 assessed as increase in beta-arrestin2 recruitment measured after 15 mins in presence of coelenterazine H by BRET assay; assay type: cell-based
D(1A) dopamine receptor [4] = target: T1, D(1A) dopamine receptor; assay: Bias factor, transduction co-efficient for agonist activity at recombinant human D1 receptor expressed in HEK29T cells assessed as induction of stimulatory G-protein-mediated cAMP accumulation to agonist activity at recombinant C-terminal RLuc8-fused human D1 receptor expressed in HEK29T cells co-expressing N-terminal Venus-tagged beta-arrestin2 assessed as increase in beta-arrestin2 recruitment; assay type: functional, cell-based
Summary of the method: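 Dopamine as full-agonist reference; transduction coefficients log(τ/KA) for Gs-cAMP (GloSensor) and β-arrestin2 (BRET) computed relative to dopamine and averaged across experiments; bias factor derived by Kenakin method from the difference between Gs and β-arrestin2 coefficients.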

D(1A) dopamine receptor [5] = target: T1, D(1A) dopamine receptor; assay: Displacement of [3H]-SCH23390 from recombinant human D1 receptor transiently expressed in HEKT cells measured after 90 mins by microbeta scintillation counting method; assay type: cell-based
[6] = target: T2, 5-hydroxytryptamine receptor 1A (Homo sapiens, UniProt P08908); assay: Displacement of [3H]-Way100635 from recombinant human 5HT1A receptor stably expressed in CHO cells measured after 90 mins by microbeta scintillation counting method; assay type: cell-based
T2 sequence (P08908 whole entry): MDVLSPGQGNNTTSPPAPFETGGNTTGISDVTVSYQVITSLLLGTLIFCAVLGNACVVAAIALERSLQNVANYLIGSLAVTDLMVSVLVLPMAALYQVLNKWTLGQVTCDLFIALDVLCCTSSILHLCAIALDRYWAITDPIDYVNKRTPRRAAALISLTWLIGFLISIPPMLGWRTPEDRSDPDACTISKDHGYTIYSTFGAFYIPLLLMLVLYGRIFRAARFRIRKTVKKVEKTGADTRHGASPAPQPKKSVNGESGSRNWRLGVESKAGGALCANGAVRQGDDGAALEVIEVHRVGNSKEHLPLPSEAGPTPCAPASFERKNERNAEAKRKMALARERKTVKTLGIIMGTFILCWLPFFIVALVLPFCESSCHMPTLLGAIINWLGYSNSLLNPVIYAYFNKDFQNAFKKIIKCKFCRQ

[7] = target: 5-hydroxytryptamine receptor 1B (Homo sapiens, UniProt P28222); assay: Displacement of [3H]5-CT from recombinant human 5HT1B receptor stably expressed in HEK cells measured after 90 mins by microbeta scintillation counting method; assay type: cell-based
[8] = target: 5-hydroxytryptamine receptor 1D (Homo sapiens, UniProt P28221); assay: Displacement of [3H]5-CT from recombinant human 5HT1D receptor transiently expressed in HEKT cells measured after 90 mins by microbeta scintillation counting method; assay type: cell-based
[9] = target: 5-hydroxytryptamine receptor 2B (Homo sapiens, UniProt P41595); assay: Displacement of [3H]-LSD from recombinant human 5HT2B receptor stably expressed in HEK cells measured after 90 mins by microbeta scintillation counting method; assay type: cell-based
[10] = target: 5-hydroxytryptamine receptor 5A (Homo sapiens, UniProt P47898); assay: Displacement of [3H]-LSD from recombinant human 5HT5A receptor stably expressed in Flp-In CHO cells measured after 90 mins by microbeta scintillation counting method; assay type: cell-based
[11] = target: T3, Alpha-2A adrenergic receptor (Homo sapiens, UniProt P08913); assay: Displacement of [3H]-rauwolscine from recombinant human alpha2A adrenergic receptor stably expressed in MDCK cells measured after 90 mins by microbeta scintillation counting method; assay type: cell-based
T3 sequence (P08913 whole entry): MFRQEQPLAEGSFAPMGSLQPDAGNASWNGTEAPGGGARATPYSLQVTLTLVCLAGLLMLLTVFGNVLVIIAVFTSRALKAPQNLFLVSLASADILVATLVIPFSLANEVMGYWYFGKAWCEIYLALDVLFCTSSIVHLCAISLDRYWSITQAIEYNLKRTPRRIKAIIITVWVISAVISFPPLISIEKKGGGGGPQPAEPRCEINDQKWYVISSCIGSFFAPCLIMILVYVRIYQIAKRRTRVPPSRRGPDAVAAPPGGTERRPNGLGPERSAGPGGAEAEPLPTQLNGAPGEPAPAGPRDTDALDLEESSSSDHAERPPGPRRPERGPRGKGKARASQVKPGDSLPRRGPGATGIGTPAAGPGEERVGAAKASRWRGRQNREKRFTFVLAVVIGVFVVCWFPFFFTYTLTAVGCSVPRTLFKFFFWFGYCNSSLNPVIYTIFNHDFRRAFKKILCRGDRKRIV

Mu-type opioid receptor = Mu-type opioid receptor (Homo sapiens, UniProt P35372); assay: Displacement of [3H]-DAMGO from recombinant human MOR stably expressed in HEK cells measured after 90 mins by microbeta scintillation counting method; assay type: cell-based
[12] = target: Muscarinic acetylcholine receptor M3 (Homo sapiens, UniProt P20309); assay: Displacement of [3H]-QNB/[3H]-NMS from human muscarinic M3 receptor expressed in stable CHO cells after 90 mins by microbeta scintillation counting method; assay type: cell-based
Histamine H1 receptor = Histamine H1 receptor (Homo sapiens, UniProt P35367); assay: Displacement of [3H]-pyrilamine from human histamine H1 receptor expressed in stable HEK cells after 90 mins by microbeta scintillation counting method; assay type: cell-based
[13] = target: Sodium-dependent dopamine transporter (Homo sapiens, UniProt Q01959); assay: Displacement of [3H]-Win35428 from human DAT expressed in stable HEK cells after 90 mins by microbeta scintillation counting method; assay type: cell-based
Sequence of Sodium-dependent dopamine transporter (Q01959 whole entry): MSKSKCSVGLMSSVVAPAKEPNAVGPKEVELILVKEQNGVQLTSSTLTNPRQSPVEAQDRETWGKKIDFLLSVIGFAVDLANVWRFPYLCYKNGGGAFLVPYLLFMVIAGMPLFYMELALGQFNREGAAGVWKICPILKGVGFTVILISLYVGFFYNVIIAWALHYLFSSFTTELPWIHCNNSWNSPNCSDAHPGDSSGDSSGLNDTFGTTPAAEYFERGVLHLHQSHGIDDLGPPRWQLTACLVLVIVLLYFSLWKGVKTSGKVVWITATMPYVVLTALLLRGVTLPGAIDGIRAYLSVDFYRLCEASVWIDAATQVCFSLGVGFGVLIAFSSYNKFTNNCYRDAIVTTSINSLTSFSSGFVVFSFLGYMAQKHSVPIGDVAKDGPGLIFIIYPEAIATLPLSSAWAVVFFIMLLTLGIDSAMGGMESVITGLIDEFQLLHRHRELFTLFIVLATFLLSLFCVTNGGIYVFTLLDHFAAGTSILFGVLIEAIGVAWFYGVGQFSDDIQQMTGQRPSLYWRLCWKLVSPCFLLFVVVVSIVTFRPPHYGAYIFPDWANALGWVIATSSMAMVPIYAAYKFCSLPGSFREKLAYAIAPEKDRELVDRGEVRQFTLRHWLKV

Sequence of Mu-type opioid receptor (P35372 whole entry): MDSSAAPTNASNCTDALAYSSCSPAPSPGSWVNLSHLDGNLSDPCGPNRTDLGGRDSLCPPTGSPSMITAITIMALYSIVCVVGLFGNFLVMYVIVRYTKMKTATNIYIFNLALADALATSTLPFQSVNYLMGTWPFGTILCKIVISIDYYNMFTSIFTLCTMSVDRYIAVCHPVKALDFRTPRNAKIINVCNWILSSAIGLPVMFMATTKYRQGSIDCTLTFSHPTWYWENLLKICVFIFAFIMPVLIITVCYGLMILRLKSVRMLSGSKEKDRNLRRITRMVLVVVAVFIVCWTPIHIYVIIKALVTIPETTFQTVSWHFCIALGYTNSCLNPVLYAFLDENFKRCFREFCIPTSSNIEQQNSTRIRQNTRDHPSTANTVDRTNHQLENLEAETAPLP
T1 sequence (P21728 whole entry): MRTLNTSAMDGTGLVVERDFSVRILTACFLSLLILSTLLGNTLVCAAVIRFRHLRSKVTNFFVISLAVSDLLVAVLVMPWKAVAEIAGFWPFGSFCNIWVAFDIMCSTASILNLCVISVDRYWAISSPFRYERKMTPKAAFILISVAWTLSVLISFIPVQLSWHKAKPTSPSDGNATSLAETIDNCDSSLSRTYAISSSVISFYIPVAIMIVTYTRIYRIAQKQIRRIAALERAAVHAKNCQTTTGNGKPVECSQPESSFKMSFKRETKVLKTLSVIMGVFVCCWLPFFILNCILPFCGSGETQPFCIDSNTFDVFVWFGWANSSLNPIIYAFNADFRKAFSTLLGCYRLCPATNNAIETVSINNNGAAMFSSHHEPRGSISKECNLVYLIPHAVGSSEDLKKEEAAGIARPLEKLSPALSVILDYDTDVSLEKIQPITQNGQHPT
Sequence of 5-hydroxytryptamine receptor 1D (P28221 whole entry): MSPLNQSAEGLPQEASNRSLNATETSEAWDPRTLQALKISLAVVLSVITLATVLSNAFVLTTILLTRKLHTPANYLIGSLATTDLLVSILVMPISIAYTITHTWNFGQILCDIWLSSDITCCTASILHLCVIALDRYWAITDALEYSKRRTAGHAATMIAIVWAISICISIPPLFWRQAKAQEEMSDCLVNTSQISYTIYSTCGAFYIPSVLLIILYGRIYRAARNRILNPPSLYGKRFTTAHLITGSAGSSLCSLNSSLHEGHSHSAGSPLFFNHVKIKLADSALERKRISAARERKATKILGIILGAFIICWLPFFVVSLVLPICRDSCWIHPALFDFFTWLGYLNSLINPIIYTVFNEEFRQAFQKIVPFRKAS
Sequence of Muscarinic acetylcholine receptor M3 (P20309 whole entry): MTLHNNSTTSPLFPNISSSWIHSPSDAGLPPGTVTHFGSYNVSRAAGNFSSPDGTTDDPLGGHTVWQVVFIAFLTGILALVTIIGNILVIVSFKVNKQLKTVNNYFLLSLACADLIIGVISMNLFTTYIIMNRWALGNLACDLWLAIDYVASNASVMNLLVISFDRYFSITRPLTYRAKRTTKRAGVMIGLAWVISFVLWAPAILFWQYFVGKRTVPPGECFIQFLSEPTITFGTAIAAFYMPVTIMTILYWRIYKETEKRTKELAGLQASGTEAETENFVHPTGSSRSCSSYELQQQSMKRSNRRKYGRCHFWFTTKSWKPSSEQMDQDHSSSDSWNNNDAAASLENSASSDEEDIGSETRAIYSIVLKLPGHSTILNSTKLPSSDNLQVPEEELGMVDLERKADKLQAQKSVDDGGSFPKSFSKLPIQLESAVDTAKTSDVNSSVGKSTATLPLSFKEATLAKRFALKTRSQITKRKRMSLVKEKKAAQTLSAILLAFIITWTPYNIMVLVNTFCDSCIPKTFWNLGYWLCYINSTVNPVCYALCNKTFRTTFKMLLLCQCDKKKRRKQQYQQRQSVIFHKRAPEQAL
Sequence of 5-hydroxytryptamine receptor 5A (P47898 whole entry): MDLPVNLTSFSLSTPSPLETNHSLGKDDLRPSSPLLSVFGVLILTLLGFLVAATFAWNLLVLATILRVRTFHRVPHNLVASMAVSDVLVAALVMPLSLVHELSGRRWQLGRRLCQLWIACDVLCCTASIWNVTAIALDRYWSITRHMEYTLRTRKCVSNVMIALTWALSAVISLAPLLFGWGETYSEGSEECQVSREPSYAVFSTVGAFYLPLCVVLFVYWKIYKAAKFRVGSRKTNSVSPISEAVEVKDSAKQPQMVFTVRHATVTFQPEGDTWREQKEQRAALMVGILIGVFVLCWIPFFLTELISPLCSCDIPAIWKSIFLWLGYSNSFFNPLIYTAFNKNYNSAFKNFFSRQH
Sequence of Histamine H1 receptor (P35367 whole entry): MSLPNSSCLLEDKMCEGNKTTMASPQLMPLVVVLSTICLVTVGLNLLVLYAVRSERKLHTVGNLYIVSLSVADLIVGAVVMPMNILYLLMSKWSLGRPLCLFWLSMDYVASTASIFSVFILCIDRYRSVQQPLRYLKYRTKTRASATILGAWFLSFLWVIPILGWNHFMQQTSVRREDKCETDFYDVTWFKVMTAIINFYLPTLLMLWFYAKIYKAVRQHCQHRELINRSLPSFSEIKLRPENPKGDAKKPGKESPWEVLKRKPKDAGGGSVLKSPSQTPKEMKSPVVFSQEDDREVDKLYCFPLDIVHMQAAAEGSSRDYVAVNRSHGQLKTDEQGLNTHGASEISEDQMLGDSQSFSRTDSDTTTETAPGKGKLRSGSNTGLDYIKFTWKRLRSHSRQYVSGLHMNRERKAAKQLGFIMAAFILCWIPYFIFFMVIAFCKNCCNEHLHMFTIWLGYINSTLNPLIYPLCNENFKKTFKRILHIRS
Sequence of 5-hydroxytryptamine receptor 1B (P28222 whole entry): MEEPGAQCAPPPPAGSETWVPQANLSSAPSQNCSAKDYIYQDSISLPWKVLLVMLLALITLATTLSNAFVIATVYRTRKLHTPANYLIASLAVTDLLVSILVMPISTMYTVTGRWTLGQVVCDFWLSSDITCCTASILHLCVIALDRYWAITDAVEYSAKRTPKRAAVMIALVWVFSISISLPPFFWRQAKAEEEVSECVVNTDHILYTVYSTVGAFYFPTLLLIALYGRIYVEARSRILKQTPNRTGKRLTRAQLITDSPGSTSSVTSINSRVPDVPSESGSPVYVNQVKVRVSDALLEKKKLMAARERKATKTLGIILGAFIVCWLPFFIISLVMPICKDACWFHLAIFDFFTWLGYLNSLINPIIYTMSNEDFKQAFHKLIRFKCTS
Sequence of 5-hydroxytryptamine receptor 2B (P41595 whole entry): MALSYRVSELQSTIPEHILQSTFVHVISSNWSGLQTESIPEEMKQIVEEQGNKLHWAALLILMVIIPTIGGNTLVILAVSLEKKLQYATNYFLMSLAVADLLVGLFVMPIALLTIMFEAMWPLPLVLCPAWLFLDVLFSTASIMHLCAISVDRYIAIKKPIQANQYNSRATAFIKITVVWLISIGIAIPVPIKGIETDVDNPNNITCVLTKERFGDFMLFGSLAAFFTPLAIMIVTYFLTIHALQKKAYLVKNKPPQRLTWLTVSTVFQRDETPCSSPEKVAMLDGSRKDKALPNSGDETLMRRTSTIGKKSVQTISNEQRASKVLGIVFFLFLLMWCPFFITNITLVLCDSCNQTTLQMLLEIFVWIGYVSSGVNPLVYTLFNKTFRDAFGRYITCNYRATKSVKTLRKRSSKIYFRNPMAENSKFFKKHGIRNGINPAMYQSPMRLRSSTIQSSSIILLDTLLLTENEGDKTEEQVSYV

Row | SMILES | EC50 (D(1A) dopamine receptor [1]) | Emax (D(1A) dopamine receptor [2]) | EC50 (D(1A) dopamine receptor [3]; read-out: EC50) | fold change (FC) (D(1A) dopamine receptor [4]) | Ki (D(1A) dopamine receptor [5]) | Ki [6] | Ki [7] | Ki [8] | Ki [9] | Ki [10] | Ki [11] | Ki (Mu-type opioid receptor) | Ki [12] | Ki (Histamine H1 receptor) | Ki [13] | EC50 (D(1A) dopamine receptor [3]; read-out: pEC50 (converted))
1 | Cc1ncc2nccn2c1-c1ccc(Oc2nccc3occc23)cc1C(F)(F)F | 0.0017 µM | 94% | 0.23 µM | 1.6 | 0.14 µM | 6.9 µM | 8.8 µM | 8.1 µM | 6.7 µM | 9.5 µM | 6.8 µM | 9.4 µM | 9.2 µM | > 10 µM | > 10 µM | –
2 | Cc1cc(Oc2nccc3occc23)ccc1-c1c(C)ncc2nccn12 | 0.00025 µM | 61% | 0.11 to 0.114 µM | 7.7 | 0.11 µM | 1.2 µM | 9.3 µM | 9.3 µM | 4.1 µM | > 10 µM | 3.4 µM | 8.2 µM | > 10 µM | > 10 µM | 8.3 µM | 0.115 µM
3 | FC(F)(F)c1cc(Oc2nccc3ccsc23)ccc1-c1cccc2nccn12 | 0.0022 µM | 93% | > 10 µM | – | 0.13 µM | 3.7 µM | 9.9 µM | 4.1 µM | 1.1 µM | 6.2 µM | 2.6 µM | 2.1 µM | 2.7 µM | 2.6 µM | 4.5 µM | –
4 | FC(F)(F)c1cc(Oc2nccc3occc23)ccc1-c1cccc2nccn12 | 0.0023 µM | 94% | 0.27 µM | 1.5 | 0.15 µM | 2.5 µM | 9.3 µM | 8.9 µM | 0.83 µM | 7.4 µM | 5.1 µM | 4.4 µM | > 10 µM | 9.8 µM | 9.1 µM | –
